Compound activity as filed in PubChem.
A selection: hits, their analogues and other compounds. The true share with any hit is near 2.6%.
GSTO1 inh: inhibitors of recombinant GSTO1, primary screen, counter-screen for RBBP9 inhibitor project, biochemical, fluorescence polarization; Glutathione S-transferase omega-1 (Homo sapiens), P78417; activity-based probe fluorescence polarization; inhibition, % at 5.96 µM; 300,000 compounds, 1.1% hits;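 active = inhibition above the campaign mean inhibition plus 3 SD, cut at about 35% in these data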
PAD4 FP inh: human PAD4 inhibitors, primary screen, biochemical, fluorescence polarization, 1536-well format; Protein-arginine deiminase type-4 (Homo sapiens), Q9UM07; recombinant PAD4, RCA probe fluorescence polarization; inhibition, % at 6.36 µM; 330,000 compounds, 0.41% hits; AID 485272, 2010;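 active = percent inhibition above a cutoff equal to the mean of all tested compounds plus 3 SD, cut at about 15% in these data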
TDP2 absorb: human TDP2 enzyme inhibitors, primary screen, biochemical, epi absorbance, recombinant enzyme | 370,000 compounds, 0.34% hits | Tyrosyl-DNA phosphodiesterase 2 (Homo sapiens), O95551 | T5PNP hydrolysis, p-nitrophenol absorbance 415 nm | inhibition, % at 12.8 µM;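 active = inhibition above the mean of all tested compounds plus 3 SD, set per campaign, cut at about 25% in these data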
Target sequence (O95551 whole entry, looked up): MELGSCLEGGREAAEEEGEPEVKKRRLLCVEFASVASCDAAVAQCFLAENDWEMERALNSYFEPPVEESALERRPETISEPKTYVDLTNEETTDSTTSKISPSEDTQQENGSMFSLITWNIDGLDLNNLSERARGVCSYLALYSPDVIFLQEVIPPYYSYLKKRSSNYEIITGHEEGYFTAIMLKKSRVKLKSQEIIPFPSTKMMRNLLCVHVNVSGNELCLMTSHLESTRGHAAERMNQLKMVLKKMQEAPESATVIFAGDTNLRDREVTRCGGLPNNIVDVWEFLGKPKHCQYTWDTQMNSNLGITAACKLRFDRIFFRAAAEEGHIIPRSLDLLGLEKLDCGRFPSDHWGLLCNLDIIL
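Read-out basis: percent inhibition. System: recombinant human TDP2. Buffer or medium: Mg2+-containing Tris-HCl buffer, pH 7.5. Repeats: single replicate. Timing: reaction 2 h, 37 °C. Benchmarks: high control without enzyme, low control DMSO plus TDP2. Probe or stimulus: 5 mM T5PNP. Doses: 12.8 µM only. Measured by: epi absorbance of p-nitrophenol freed from T5PNP by hydrolysis.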
Apaf1 inhib: inhibitors of human Apaf-1 apoptosome, primary screen, biochemical, DEVD-Rh110 fluorescence, uHTS. Apoptotic protease-activating factor 1 (Homo sapiens), O14727. reconstituted apoptosome caspase-3 activity. inhibition, % at 20 µM. 330,000 compounds, 0.71% hits. AID 489030, 2010; active = inhibition of at least 40% at 20 µM
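Medium: Hepes buffer, pH 7.5 / System: biochemical Apaf-1 apoptosome reconstitution / Measured by: Rh110 fluorescence, excitation 480 nm, emission 540 nm / Times: compound with Apaf-1, dATP, procaspase-3 30 min, then 50 min reaction, room temperature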
PRMT1 inh: PRMT1 methyltransferase inhibitors, primary screen, biochemical, fluorescence polarization | inhibition, % at 2.79 µM | Protein arginine N-methyltransferase 1 (Homo sapiens), Q99873 | recombinant PRMT1, activity-based probe fluorescence polarization | 370,000 compounds, 1.3% hits | AID 652257, 2013;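 active = inhibition above about 21% made by adding two undisclosed values, limit read from the data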
Target sequence (Q99873 whole entry, looked up): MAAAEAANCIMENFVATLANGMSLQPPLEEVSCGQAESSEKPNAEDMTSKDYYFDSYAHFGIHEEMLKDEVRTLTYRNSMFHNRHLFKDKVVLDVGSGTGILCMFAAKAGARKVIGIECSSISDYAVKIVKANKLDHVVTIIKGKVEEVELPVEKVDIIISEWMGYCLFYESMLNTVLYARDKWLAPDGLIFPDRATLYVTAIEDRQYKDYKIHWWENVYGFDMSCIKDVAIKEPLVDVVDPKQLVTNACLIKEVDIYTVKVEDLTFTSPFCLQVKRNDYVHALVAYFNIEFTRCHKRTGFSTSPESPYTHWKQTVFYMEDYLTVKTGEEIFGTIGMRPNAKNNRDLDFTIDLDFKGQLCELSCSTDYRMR
GSTO1 inh conf: GSTO1 inhibitor hit confirmation, counter-screen for RBBP9 inhibitor project, biochemical, fluorescence polarization, triplicate; shares compounds with GSTO1 inh; recombinant GSTO1, probe fluorescence polarization; inhibition, % at 5.96 µM; 2,400 compounds, 54% hits; AID 2176, 2009;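 active = inhibition above the primary screen's cutoff, its mean inhibition plus 3 SD, cut at about 35% in these data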;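 also: loss of polarization as inhibitors block binding of rhodamine sulfonate ester activity probe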
PAD4 confirm: human PAD4 inhibitors, confirmation, biochemical, fluorescence polarization. shares compounds with PAD4 FP inh. recombinant PAD4, RCA probe fluorescence polarization. inhibition, % at 6.36 µM. 1,200 compounds, 28% hits;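 active = mean inhibition across replicates above the hit cutoff set by the earlier primary screen, cut at about 15% in these data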;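 also: inhibitors block active-site labeling by the probe so polarization falls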
Apaf-1 inh conf2: Apaf-1 inhibitors, single-dose retest, confirmation, biochemical, fluorescence, DEVD-Rh110, 20 µM; shares compounds with Apaf1 inhib; reconstituted apoptosome, caspase-3 DEVD-Rh110 fluorescence; inhibition, % at 20 µM; 1,800 compounds, 25% hits; AID 504614, 2011;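 active = mean inhibition of at least 40% at 20 µM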
Rh110 interf inh: Rh110 fluorescence interference by putative Apaf-1 inhibitors, confirmation, artefact control for Apaf-1 inhibitor project, biochemical, 20 µM. quenched caspase reaction. 1,800 tested, under 10 active. AID 504615, 2011. shares compounds with Apaf1 inhib. activation (fluorescence interference), % at 20 µM;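 active = signal rise of 40% or more at 20 µM, treated as a fluorescence artifact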
Large screens that a line does not name were inactive (follow-up assays come after a bar, where shown).

CCCCN(C(=O)CCC(=O)O)C1CC(=O)N(c2ccc(OCCC)cc2)C1=O (stereo unspecified)	none
COc1ccc(OC)c(-c2c3cc(O)c(=O)cc-3oc3cc(O)c(O)cc23)c1	GSTO1 inh 50, PAD4 FP inh 55 (no result: TDP2 absorb, Apaf1 inhib, PRMT1 inh) | GSTO1 inh conf 73 | PAD4 confirm active
O=S(=O)(Nc1cc(Sc2cccc3cccnc23)c(O)c2ccccc12)c1ccc(F)cc1	GSTO1 inh 57, PAD4 FP inh 29, PRMT1 inh 73 (no result: Apaf1 inhib) | GSTO1 inh conf inactive | PAD4 confirm inactive
CC(=O)OCCCNc1cc(Sc2nc3ccccc3s2)c2nonc2c1[N+](=O)[O-]	GSTO1 inh 45, Apaf1 inhib 96 (no result: TDP2 absorb, PRMT1 inh) | GSTO1 inh conf inactive | Apaf-1 inh conf2 inactive | Rh110 interf inh inactive
CC1OC23CCCCC2C(C#N)(C(=N)O3)C1(C#N)C#N (stereo unspecified)	none
CC1=CC(C)(C)N(C(=O)CCl)c2cc(C)ccc21	none
Nc1[nH]c(C(=O)c2ccccc2)c(-c2ccc(Cl)cc2Cl)c1C(=O)c1cccs1	none (no result: GSTO1 inh, PAD4 FP inh, Apaf1 inhib)
N#CC(c1nc2ccccc2nc1N1CCCC1)S(=O)(=O)c1ccccc1 (stereo unspecified)	GSTO1 inh 53, Apaf1 inhib 64 | GSTO1 inh conf 56 | Apaf-1 inh conf2 inactive | Rh110 interf inh inactive
CCOc1ccc(S(=O)(=O)N(CC)CC(=O)NCc2ccncc2)cc1C	none
COc1cc(-c2csc(C)n2)ccc1O	none
CCCCNC(=O)C1C(c2ccc(C(F)(F)F)cc2)=Nc2ccccc2N1C(C)=O (stereo unspecified)	none (no result: GSTO1 inh, PAD4 FP inh, Apaf1 inhib)
COc1cc(C(C[N+](=O)[O-])c2c(C)cc3ccccn23)ccc1O (stereo unspecified)	GSTO1 inh 39, PAD4 FP inh 60 | GSTO1 inh conf inactive | PAD4 confirm inactive
Cc1cc(NS(=O)(=O)c2ccc(NC(=O)/C=C/c3ccccc3)cc2)nc(C)n1	none (no result: GSTO1 inh)
O=C(CSc1c2c(nc3cc(Cl)ccc13)CCCC2)NCCN1CCOCC1	none
CCOc1ccc(-c2nnc(N)s2)cc1	none
O=[N+]([O-])c1cc(Br)c(O)c(C=Nc2ccc(N3CCOCC3)cc2)c1	GSTO1 inh 72, PAD4 FP inh 54, Apaf1 inhib 68 | GSTO1 inh conf inactive | PAD4 confirm inactive | Apaf-1 inh conf2 inactive | Rh110 interf inh inactive
COc1ccc2ccc3c(c2c1)N=CC1(O3)N(C)c2ccccc2C1(C)C (stereo unspecified)	GSTO1 inh 90, PAD4 FP inh 59 (no result: TDP2 absorb, PRMT1 inh) | GSTO1 inh conf inactive | PAD4 confirm inactive
O=C(N/N=C\c1ccc(-c2ccccc2[N+](=O)[O-])o1)C1COc2ccccc2O1 (stereo unspecified)	GSTO1 inh 66, PAD4 FP inh 29, Apaf1 inhib 79 | GSTO1 inh conf 47 | PAD4 confirm inactive | Apaf-1 inh conf2 inactive | Rh110 interf inh inactive
O=C(NC1CCCC1)C(c1ccccc1)n1c(CSCCOc2ccccc2)nc2ccccc21 (stereo unspecified)	none (no result: GSTO1 inh, PAD4 FP inh, Apaf1 inhib)
O=C(Cc1ccccc1)NCCc1cnc[nH]1	none
Cc1ccsc1C=Nc1ccc(O)cc1	GSTO1 inh 92, PAD4 FP inh 30, Apaf1 inhib 94 (no result: TDP2 absorb, PRMT1 inh) | GSTO1 inh conf 37 | PAD4 confirm inactive
Cc1ccc(C)c(S(=O)(=O)C(C#N)c2nc3ccccc3nc2N2CCCC2)c1 (stereo unspecified)	GSTO1 inh 66, Apaf1 inhib 87 | GSTO1 inh conf inactive | Apaf-1 inh conf2 inactive | Rh110 interf inh inactive
O=C1C(=Cc2ccco2)C(=O)c2ccccc21	GSTO1 inh 38, Apaf1 inhib 44, PRMT1 inh 35 | GSTO1 inh conf inactive | Apaf-1 inh conf2 inactive | Rh110 interf inh inactive
COC(=O)[C@]12C[C@H](CC(=O)NCCc3ccccc3OC)C(=O)N(Cc3cccc4ccccc34)C1=C[C@H](COCc1ccccc1)O[C@@H]2C	none (no result: GSTO1 inh, PAD4 FP inh, Apaf1 inhib)
COc1cccc(CCNC(=O)CCc2nc(-c3ccccc3F)no2)c1	none (no result: GSTO1 inh, PAD4 FP inh, Apaf1 inhib)
CCCCNC(=O)C(NC(=O)c1cccs1)C(=O)c1ccccc1 (stereo unspecified)	none (no result: GSTO1 inh, PAD4 FP inh, Apaf1 inhib)
O=C1O[C@@H](c2ccccc2)C[C@@H](O)C(=O)CCCCc2ccccc21	none (no result: GSTO1 inh, PAD4 FP inh, Apaf1 inhib)
O=C(c1ccc(Cl)cc1)c1cccc(O)c1	none (no result: GSTO1 inh, PAD4 FP inh, Apaf1 inhib)
CCOc1cc(CNc2ccc(N(C)C)cc2)cc(Br)c1OCC(=O)NC(C)(C)C	GSTO1 inh 81, PAD4 FP inh 23, Apaf1 inhib 44 | GSTO1 inh conf inactive | PAD4 confirm inactive
O=C(OCn1ncc(Cl)c(Cl)c1=O)c1ccccc1Cl	GSTO1 inh 48, PAD4 FP inh 28 (no result: Apaf1 inhib) | GSTO1 inh conf inactive | PAD4 confirm 29
Cc1[nH]n(-c2ccccc2)c(=O)c1C(c1cccc([N+](=O)[O-])c1)c1c(C)[nH]n(-c2ccccc2)c1=O	GSTO1 inh 52, PAD4 FP inh 30, TDP2 absorb 90, Apaf1 inhib 64 | GSTO1 inh conf inactive | PAD4 confirm inactive | Apaf-1 inh conf2 inactive | Rh110 interf inh inactive
CCNc1ccc2noc3c2c1C(=O)c1ccccc1-3	GSTO1 inh 94, PAD4 FP inh 112, PRMT1 inh 154 | GSTO1 inh conf 76 | PAD4 confirm 102
CC1(OC(=O)C2CCCC2)C(=O)C=C2C=C(c3ccsc3)N(CCCCO)C=C2C1=O (stereo unspecified)	GSTO1 inh 44, Apaf1 inhib 54 | GSTO1 inh conf inactive | Apaf-1 inh conf2 inactive | Rh110 interf inh inactive
COc1ccc(C(C)(C)C)cc1NC(=S)NCCN1CCOCC1	none
CCOC(=O)c1[nH]c2ccc(OC)cc2c1NC(=O)CN1CCN(c2ccccn2)CC1	none (no result: TDP2 absorb, PRMT1 inh)
CCN(CC)c1ccc(N=Cc2ccc([N+](=O)[O-])o2)cc1	GSTO1 inh 73, Apaf1 inhib 56, PRMT1 inh 41 | GSTO1 inh conf inactive | Apaf-1 inh conf2 inactive | Rh110 interf inh inactive
